Reference: publication PMC6287672 (International Journal for Parasitology: Drugs and Drug …, 2018)

Experiments:
Assay in all cases: two-electrode voltage clamp, Xenopus oocytes
Format in all cases: cell-based
[1] = molecular target: T1, Hco-UNC-49BC (Haemonchus contortus, UniProt D6BK80)
T1 sequence (D6BK80 22-496): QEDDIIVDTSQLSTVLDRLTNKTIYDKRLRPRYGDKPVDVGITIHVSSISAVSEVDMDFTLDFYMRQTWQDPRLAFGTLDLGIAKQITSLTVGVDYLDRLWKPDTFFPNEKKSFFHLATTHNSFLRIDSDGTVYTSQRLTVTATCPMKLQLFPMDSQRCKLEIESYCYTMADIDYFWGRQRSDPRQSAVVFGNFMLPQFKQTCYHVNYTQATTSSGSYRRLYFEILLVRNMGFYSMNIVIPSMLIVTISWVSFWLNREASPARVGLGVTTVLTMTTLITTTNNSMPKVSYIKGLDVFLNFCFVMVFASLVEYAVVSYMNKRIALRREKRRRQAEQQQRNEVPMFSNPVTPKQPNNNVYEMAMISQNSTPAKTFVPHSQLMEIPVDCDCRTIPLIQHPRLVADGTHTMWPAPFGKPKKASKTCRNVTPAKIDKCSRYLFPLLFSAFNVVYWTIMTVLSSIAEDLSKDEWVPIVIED
T1 sequence (D6BJF3 22-440 partner): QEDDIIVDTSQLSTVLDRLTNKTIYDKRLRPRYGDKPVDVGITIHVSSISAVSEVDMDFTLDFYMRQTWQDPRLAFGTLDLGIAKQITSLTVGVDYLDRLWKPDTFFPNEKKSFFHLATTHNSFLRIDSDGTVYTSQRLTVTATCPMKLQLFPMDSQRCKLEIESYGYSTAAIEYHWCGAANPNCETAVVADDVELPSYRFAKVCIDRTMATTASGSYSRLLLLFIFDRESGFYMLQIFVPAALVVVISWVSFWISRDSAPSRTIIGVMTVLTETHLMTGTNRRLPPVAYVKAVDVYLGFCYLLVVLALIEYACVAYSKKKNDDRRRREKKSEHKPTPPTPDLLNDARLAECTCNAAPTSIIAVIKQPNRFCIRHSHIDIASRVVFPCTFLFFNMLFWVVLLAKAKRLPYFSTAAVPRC
Summary of the method: (§1)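 Oocytes from X. laevis, collagenase-treated in OR-2 (pH 7.5) for 2 h, were co-injected with wild-type or mutant hco-unc-49b cRNA plus wild-type hco-unc-49c cRNA and kept 48 h at 20ᵒC in supplemented ND96. Cells were clamped at −60 mV and GABA in ND96 was perfused, with 1–2 min ND96 washes between doses. Currents were normalised to each oocyte's maximal GABA response and fitted with a variable-slope Hill equation (≥5 oocytes, two batches).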

[2] = molecular target: T2, Hco-UNC-49BC (Haemonchus contortus, UniProt D6BK80, R241K)
T2 sequence (D6BK80 22-496 R241K): T1 sequence (D6BK80 22-496)
T2 sequence (D6BJF3 22-440 partner): T1 sequence (D6BJF3 22-440 partner)
Summary of the method: as §1

[3] = molecular target: T3, Hco-UNC-49BC (Haemonchus contortus, UniProt D6BK80, H137A)
T3 sequence (D6BK80 22-496 H137A): T1 sequence (D6BK80 22-496)
T3 sequence (D6BJF3 22-440 partner): T1 sequence (D6BJF3 22-440 partner)
Summary of the method: as §1

[4] = molecular target: T4, Hco-UNC-49BC (Haemonchus contortus, UniProt D6BK80, H137K)
T4 sequence (D6BK80 22-496 H137K): T1 sequence (D6BK80 22-496)
T4 sequence (D6BJF3 22-440 partner): T1 sequence (D6BJF3 22-440 partner)
Summary of the method: as §1

[5] = molecular target: T5, Hco-UNC-49BC (Haemonchus contortus, UniProt D6BK80, R241A)
T5 sequence (D6BK80 22-496 R241A): T1 sequence (D6BK80 22-496)
T5 sequence (D6BJF3 22-440 partner): T1 sequence (D6BJF3 22-440 partner)
Summary of the method: as §1

[6] = molecular target: T6, Hco-UNC-49BC (Haemonchus contortus, UniProt D6BK80, D83T)
T6 sequence (D6BK80 22-496 D83T): T1 sequence (D6BK80 22-496)
T6 sequence (D6BJF3 22-440 partner): T1 sequence (D6BJF3 22-440 partner)
Summary of the method: as §1

[7] = molecular target: T7, Hco-UNC-49BC (Haemonchus contortus, UniProt D6BK80, E131A)
T7 sequence (D6BK80 22-496 E131A): T1 sequence (D6BK80 22-496)
T7 sequence (D6BJF3 22-440 partner): T1 sequence (D6BJF3 22-440 partner)
Summary of the method: as §1

[8] = molecular target: T8, Hco-UNC-49BC (Haemonchus contortus, UniProt D6BK80, D83E)
T8 sequence (D6BK80 22-496 D83E): T1 sequence (D6BK80 22-496)
T8 sequence (D6BJF3 22-440 partner): T1 sequence (D6BJF3 22-440 partner)
Summary of the method: as §1

[9] = molecular target: T9, Hco-UNC-49BC (Haemonchus contortus, UniProt D6BK80, R159A)
T9 sequence (D6BK80 22-496 R159A): T1 sequence (D6BK80 22-496)
T9 sequence (D6BJF3 22-440 partner): T1 sequence (D6BJF3 22-440 partner)
Summary of the method: as §1

[10] = molecular target: T10, Hco-UNC-49BC (Haemonchus contortus, UniProt D6BK80, D83C)
T10 sequence (D6BK80 22-496 D83C): T1 sequence (D6BK80 22-496)
T10 sequence (D6BJF3 22-440 partner): T1 sequence (D6BJF3 22-440 partner)
Summary of the method: as §1

[11] = molecular target: T11, Hco-UNC-49BC (Haemonchus contortus, UniProt D6BK80, D83N)
T11 sequence (D6BK80 22-496 D83N): T1 sequence (D6BK80 22-496)
T11 sequence (D6BJF3 22-440 partner): T1 sequence (D6BJF3 22-440 partner)
Summary of the method: as §1

For `NCCCC(=O)O` [GABA], the EC50 [1] was 68 ± 17 µM, the EC50 [2] was 3790 ± 435 µM and the EC50 [3] was 2170 ± 173 µM. For the same molecule, the EC50 [4] was 4170 ± 745 µM, the EC50 [5] was 5170 ± 473 µM and the EC50 [6] was 520 ± 34 µM. It also gave an EC50 [7] of 219 ± 21 µM, an EC50 [8] of 276 ± 37 µM and an EC50 [9] of 5470 ± 396 µM. It also gave an EC50 [10] of 454 ± 47 µM and an EC50 [11] of 342 ± 30 µM.
